Measured values pooled from the literature.
CDK8: Cyclin-dependent kinase 8 (CDK8, Homo sapiens, UniProt P49336)
CDK8 with cyclin C: Cyclin-dependent kinase 8, with cyclin C (CDK8, Homo sapiens, UniProt P49336)

SMILES	target	test	setting	measurement	value
Cn1c2c(Cl)c(Cl)ccc2c2cc(N)[nH]c(=O)c21	CDK8	thermal stability, DSF	10 µM	ΔTm	0.7 °C
Cc1sc(C(=O)NC2COC2)cc1-n1cc(NC(=O)Nc2c(F)cccc2Cl)cn1	CDK8 with cyclin C	enzyme activity, inhibitor	10 µM	remaining activity	92.7%
CC(C)(C)c1nc2c(s1)c1nc(N)ncc1c1ccc(NS(=O)(=O)c3c(F)cccc3F)c(F)c12	CDK8 with cyclin C	enzyme activity, inhibitor, radiometric	1 µM	remaining activity	100%
NS(=O)(=O)c1cc(NC(=O)Cc2ccccc2)ccc1Oc1cccc(Cl)c1	CDK8	cell-free assay, competition with immobilised ligand	1 µM	remaining binding	68%
CN1CCN(C(=O)c2ccc3cc(CCNc4ccnc5ccc(C#N)cc45)ccc3c2)CC1	CDK8	binding, competition with immobilised ligand	2 µM	inhibition	> 85%
Cc1c(NC(=O)c2cc(C(N)=O)nc3cc(F)ccc23)c(C(F)(F)F)nn1Cc1ccc(C(C)(C)C)cc1	CDK8	cell-free assay, competition with immobilised ligand	1 µM	remaining binding	100%
CCN1CCC2(CC1)NC(=O)c1c(c3ccc(Cl)c(Cl)c3n1C)C2C#N (racemic)	CDK8	thermal stability, DSF	10 µM	ΔTm	1.2 °C
Nc1ncnc2occ(-c3ccc(NC(=O)Nc4cc(C(F)(F)F)ccc4F)cc3)c12	CDK8	cell-free assay, inhibitor	20 µM	remaining signal	2%
Cn1c2c(c3ccc(Cl)c(Cl)c31)C(C#N)C1(CCNCC1)NC2=O (racemic)	CDK8	thermal stability, DSF	10 µM	ΔTm	2.2 °C
O=C(O)[C@H]1[C@H](Cn2nnc3ccccc3c2=O)CC[C@@H]1C(=O)c1ccc(OCCC2CCOCC2)cc1	CDK8	cell-free assay, competition with immobilised ligand	1 µM	remaining binding	100%
Cc1ccc(C(=O)Nc2ccc(CN3CCN(C)CC3)c(C(F)(F)F)c2)cc1C#Cc1cnc2cccnn12	CDK8	enzyme activity, inhibitor	23.5 nM	remaining activity	9.5%
CCC(=O)N[C@H]1CC[C@@H](C(=O)N(C)c2ccc(-c3nc4ccccc4o3)cc2)C1	CDK8	cell-free assay, competition with immobilised ligand	1 µM	remaining binding	100%
CC1(C)NC(=O)c2[nH]c3c(Cl)c(Cl)ccc3c2C1C#N (centres unmarked)	CDK8	thermal stability, DSF	10 µM	ΔTm	0.5 °C
COc1ccnn2ncc(-c3ccnc(N(C)C)n3)c12	CDK8	binding	1 µM	remaining binding	100%
